For one assay, the target named is HDAC1 (Homo sapiens, UniProt Q13547). Kind of assay: Enzymatic HDAC fluorogenic assay, HDAC1. It counts as biochemical.
Another assay has as its target HDAC2 (Homo sapiens, UniProt Q92769). As to the kind of experiment: Enzymatic HDAC fluorogenic assay, HDAC2. In kind it is biochemical.
The target of a further assay is HDAC3 (Homo sapiens, UniProt O15379). Kind of assay: Enzymatic HDAC fluorogenic assay, HDAC3. It counts as biochemical.
The target of another assay is HDAC4 (Homo sapiens, UniProt P56524). As to the kind of experiment: Enzymatic HDAC fluorogenic assay, HDAC4. In kind it is biochemical.
Chain of HDAC4 (P56524 627-1084 limits assumed): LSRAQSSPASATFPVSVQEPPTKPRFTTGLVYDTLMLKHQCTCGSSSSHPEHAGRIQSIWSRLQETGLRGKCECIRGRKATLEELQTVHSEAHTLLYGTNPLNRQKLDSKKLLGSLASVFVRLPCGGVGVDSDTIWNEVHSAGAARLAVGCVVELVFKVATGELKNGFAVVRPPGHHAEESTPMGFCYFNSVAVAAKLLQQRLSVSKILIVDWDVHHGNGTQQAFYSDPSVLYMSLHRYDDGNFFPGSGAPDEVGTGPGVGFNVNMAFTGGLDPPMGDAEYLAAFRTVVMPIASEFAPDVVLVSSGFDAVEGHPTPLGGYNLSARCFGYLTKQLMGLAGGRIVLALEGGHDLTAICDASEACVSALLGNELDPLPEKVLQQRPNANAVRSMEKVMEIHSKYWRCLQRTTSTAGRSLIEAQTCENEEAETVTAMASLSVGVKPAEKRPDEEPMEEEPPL
In another assay the target is T1, HDAC6 (Homo sapiens, UniProt Q9UBN7).
T1 sequence (Q9UBN7 1-1215): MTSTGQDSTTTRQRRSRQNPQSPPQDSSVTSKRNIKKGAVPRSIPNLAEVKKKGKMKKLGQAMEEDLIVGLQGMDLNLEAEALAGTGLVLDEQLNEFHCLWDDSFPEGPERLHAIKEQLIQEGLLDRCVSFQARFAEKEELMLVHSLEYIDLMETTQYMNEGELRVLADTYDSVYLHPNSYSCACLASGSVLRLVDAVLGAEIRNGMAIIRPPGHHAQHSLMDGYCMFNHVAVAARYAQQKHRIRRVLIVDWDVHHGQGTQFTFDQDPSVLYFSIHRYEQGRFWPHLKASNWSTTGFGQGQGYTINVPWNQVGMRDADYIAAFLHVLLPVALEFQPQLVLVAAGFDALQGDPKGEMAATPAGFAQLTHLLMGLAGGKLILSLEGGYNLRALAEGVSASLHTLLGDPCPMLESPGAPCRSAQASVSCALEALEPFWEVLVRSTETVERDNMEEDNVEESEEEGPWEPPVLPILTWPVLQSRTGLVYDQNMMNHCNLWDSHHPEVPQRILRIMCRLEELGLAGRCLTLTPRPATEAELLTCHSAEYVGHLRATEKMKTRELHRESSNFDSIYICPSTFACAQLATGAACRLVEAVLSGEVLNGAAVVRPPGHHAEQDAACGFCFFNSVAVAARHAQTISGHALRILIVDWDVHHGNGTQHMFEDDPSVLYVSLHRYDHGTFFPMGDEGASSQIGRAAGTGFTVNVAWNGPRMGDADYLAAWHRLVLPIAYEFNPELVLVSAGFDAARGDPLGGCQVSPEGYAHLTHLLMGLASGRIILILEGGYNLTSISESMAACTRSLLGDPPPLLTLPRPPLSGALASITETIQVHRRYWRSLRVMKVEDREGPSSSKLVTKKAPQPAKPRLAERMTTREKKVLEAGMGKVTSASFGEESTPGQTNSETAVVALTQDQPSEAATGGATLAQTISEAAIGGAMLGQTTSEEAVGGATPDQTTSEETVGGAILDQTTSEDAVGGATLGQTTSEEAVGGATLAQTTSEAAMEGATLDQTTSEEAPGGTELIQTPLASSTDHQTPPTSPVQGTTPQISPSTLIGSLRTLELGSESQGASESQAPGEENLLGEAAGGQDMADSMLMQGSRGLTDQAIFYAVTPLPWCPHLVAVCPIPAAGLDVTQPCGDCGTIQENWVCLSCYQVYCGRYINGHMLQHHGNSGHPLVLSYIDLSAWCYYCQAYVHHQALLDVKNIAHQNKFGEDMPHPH
Kind of assay: Enzymatic HDAC fluorogenic assay, HDAC6. It counts as biochemical.

In the next assay the target is T2, HDAC11 (Homo sapiens, UniProt Q96DB2).
T2 sequence (Q96DB2 1-347): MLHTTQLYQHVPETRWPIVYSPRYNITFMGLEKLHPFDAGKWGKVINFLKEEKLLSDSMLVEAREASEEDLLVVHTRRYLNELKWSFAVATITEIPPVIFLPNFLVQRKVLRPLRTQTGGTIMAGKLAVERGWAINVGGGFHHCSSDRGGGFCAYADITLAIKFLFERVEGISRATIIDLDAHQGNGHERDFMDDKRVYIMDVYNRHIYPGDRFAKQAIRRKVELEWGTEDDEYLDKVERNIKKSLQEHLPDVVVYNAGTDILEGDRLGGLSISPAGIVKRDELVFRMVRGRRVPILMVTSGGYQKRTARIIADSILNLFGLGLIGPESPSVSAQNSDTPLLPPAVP
Kind of assay: Enzymatic HDAC fluorogenic assay, HDAC11. It counts as biochemical.

Assay [1] relates to MDA-MB-231 cells. Kind of assay: Cell proliferation assay. In kind it is cell-based, human. Particulars: for impaired MDA-MB-231 cell growth: 3 days; for anti-proliferative activity (in words): 1, 2 and 3 days.
Assay [2] deals with MDA-MB-231 cells. Kind of assay: Western blot of acetylation status and HDAC expression. In kind it is cell-based, human. Particulars: 24 hours. Put shortly:
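MDA-MB-231 cells were treated 24 hours with test compound at 50–500 μM, with DMSO as negative control. Cells were lysed on ice in RIPA buffer (pH 7.6) with protease and phosphatase inhibitors. Protein (30 µg/lane) was run on SDS-PAGE and blotted to PVDF, then blocked in 5% skim milk/TBST. Antibodies against Ac-α-tubulin (Lys40), α-tubulin, Ac-histone H3 (Lys9), H3, HDAC1, HDAC6 and GAPDH were applied overnight, followed by HRP secondary and ECL detection.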
For orientation: Immunoblotting shows a protein as a band on a membrane.

The test system of assay [3] is MDA-MB-231 cells. Kind of assay: Assessment of cell morphology. The following applies: 24 hours, dose-dependent, most significant at 300 to 500 μM. In kind it is cell-based, human.

This is an account of results in article PMC9276175 (Medicine, 2022).

Each structure is given as a SMILES string.

The term IC50 denotes the concentration needed to halve the response being measured. High values mean a need for much substance, low ones inhibition by little substance.

Chain of HDAC3 (O15379 whole entry): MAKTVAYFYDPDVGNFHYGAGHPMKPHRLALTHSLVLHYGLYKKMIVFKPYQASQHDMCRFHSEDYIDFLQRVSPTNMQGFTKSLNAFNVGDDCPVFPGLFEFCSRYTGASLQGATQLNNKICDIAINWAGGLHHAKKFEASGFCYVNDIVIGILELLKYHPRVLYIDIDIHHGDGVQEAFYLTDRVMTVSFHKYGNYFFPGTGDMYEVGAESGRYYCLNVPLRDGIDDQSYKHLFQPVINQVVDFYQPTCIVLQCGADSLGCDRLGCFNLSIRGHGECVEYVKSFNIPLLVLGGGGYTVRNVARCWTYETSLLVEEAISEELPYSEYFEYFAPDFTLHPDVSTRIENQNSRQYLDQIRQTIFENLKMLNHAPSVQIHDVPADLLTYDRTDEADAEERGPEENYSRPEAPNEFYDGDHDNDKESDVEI
Chain of HDAC3 (Q9Y618 395-489 partner limits assumed): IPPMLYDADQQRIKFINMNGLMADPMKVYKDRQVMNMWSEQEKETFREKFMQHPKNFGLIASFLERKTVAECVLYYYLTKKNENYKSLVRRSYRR
Chain of HDAC1 (Q13547 whole entry): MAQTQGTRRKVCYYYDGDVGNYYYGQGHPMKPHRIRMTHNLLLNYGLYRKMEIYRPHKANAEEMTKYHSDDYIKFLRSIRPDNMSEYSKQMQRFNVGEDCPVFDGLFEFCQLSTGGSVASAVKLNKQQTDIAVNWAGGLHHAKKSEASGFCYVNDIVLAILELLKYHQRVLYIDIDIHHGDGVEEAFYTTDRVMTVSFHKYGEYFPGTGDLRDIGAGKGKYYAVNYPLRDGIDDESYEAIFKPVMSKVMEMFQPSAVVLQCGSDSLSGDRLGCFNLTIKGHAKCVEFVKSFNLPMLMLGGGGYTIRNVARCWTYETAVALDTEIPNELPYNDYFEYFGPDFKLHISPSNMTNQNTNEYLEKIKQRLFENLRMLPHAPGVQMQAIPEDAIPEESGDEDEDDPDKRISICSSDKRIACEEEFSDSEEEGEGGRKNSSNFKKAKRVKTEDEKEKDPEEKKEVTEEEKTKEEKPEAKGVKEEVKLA
Chain of HDAC2 (Q92769 whole entry): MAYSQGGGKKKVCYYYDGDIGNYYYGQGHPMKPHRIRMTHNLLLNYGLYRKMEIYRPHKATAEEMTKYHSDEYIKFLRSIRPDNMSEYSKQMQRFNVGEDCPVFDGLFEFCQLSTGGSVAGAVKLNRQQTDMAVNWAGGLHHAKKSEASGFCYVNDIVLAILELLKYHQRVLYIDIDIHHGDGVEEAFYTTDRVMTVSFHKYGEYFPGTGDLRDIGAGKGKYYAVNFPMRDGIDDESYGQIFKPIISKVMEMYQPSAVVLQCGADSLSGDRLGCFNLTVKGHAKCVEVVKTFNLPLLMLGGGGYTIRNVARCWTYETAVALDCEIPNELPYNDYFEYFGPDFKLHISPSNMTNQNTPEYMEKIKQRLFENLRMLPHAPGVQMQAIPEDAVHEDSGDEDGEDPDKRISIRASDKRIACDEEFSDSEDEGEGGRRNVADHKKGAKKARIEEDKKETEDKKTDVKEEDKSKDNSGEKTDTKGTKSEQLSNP

In the case of `O=C(CCCCCNC(=O)c1ccccc1O)Nc1ccccc1` [Compound 5, 2-Hydroxy-N-(6-oxo-6-(phenylamino)hexyl)benzamide], the IC50 is 22.2 ± 2.69 µM against HDAC1; 27.3 ± 3.71 µM on HDAC2; 7.9 ± 2.57 µM against HDAC3; > 100 µM on HDAC4; > 100 µM at HDAC6; > 100 µM against HDAC11. The “inhibition of class IIa HDAC (in words)” value on HDAC4 is recorded as “failed to inhibit”. In addition, the “inhibition of class IIb HDAC (in words)” value against HDAC6 is given as “failed to inhibit”. Moreover, the “inhibition of class IV HDAC (in words)” value against HDAC11 is listed as “failed to inhibit”. Besides, the “impaired MDA-MB-231 cell growth” value in the assay on MDA-MB-231 cells [1] (500 μM) is 64%; in the assay with MDA-MB-231 cells [1] (1000 μM) it was 81%. For the same compound, the “anti-proliferative activity (in words)” value was “mediocre dose- and time-dependent anti-proliferative activity” in the assay on MDA-MB-231 cells [1] (concentrations from 300 to 1000 μM); “no anti-proliferative activity” in the assay with MDA-MB-231 cells [1] (up to 100 μM concentration). The entries for the “expression level of HDAC6” value with MDA-MB-231 cells [2] (500 μM) and in the assay on MDA-MB-231 cells [2] (50 to 500 μM) were “significantly depleted the expression level of HDAC6” and “decreased the expression level of HDAC6 in a dose-dependent manner”, respectively. The “acetylation of α-tubulin” value in the assay on MDA-MB-231 cells [2] (concentrations ranging from 300 to 500 μM) is listed as “promoted the acetylation of α-tubulin”. The “acetylation of Histone H3” value in the assay on MDA-MB-231 cells [2] (up to 300 μM concentration) is “dose-dependently increased the acetylation of Histone H3”. In addition, in the assay on MDA-MB-231 cells [3], the “morphological changes in cells” value was “more elongated and spindle-shaped”.
Regarding `O=C(CCCCCCC(=O)Nc1ccccc1)NO` [SAHA, Vorinostat, reference compound], the “inhibition of class IV HDAC11 (in words)” value against HDAC11 (up to 100 μM concentration) is given as “no inhibition”.
